Results on nine compounds are retold here after ChEMBL document CHEMBL2021788, “Cytotoxic cardiac glycosides and other compounds from Asclepias syriaca” (J Nat Prod, 2012).

Each structure is given as a SMILES string. Bounds are passed on as bounds.

What is called IC50 is the concentration needed to halve the response being measured. A low value points to greater potency.

A short description of assay [1]: Cytotoxicity against human Hs578Bst cells after 72 hrs by CellTiter-Glo assay. Format: cell-based. The method, boiled down:
(§1)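 Breast lines (normal Hs578Bst; cancer Hs578T, T47D, Sk-Br-3, MCF-7) seeded at 3000 cells/well in 384-well plates, attached overnight. Compound dispensed acoustically at 14 concentrations spanning 0.002−40 μM, 72 h incubation. Viability by CellTiter-Glo luminescence read after 2 min shaking and 15 min stabilization. Triplicate dose−response curves, data normalized to median, IC50 from curve fit.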
A general note: In ATP-based viability assays light output follows the ATP content of the culture.

A further assay relates to T47D. In words: Cytotoxicity against human T47D cells after 72 hrs by CellTiter-Glo assay. In kind it is functional, cell-based. The essentials:
as §1

Assay [2] can be described thus: Cytotoxicity against human Hs578Bst cells at 40 uM after 72 hrs by CellTiter-Glo assay relative to untreated control. In kind it is cell-based. The essentials:
(§2)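 Hs578T or Hs578Bst cells plated at 3000/well in 384-well format, grown overnight, then exposed to 40 μM (top of a 14-point 0.002−40 μM series) for 72 h. CellTiter-Glo luminescence after 2 min shaking plus 15 min stabilization; viability given as percent of control, n = 3, ± SD.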

The test system of assay [3] is Hs-578T. As to the kind of experiment: Cytotoxicity against human Hs578T cells after 72 hrs by CellTiter-Glo assay. In kind it is functional, cell-based. The method, boiled down:
as §1

A further assay has as its system SK-BR-3. As to the kind of experiment: Cytotoxicity against human SK-BR-3 cells after 72 hrs by CellTiter-Glo assay. Format: functional, cell-based. Conditions: SK-BR-3, 72 h. The method, boiled down:
as §1

Assay [4] concerns Hs-578T. In words: Cytotoxicity against human Hs578T cells at 40 uM after 72 hrs by CellTiter-Glo assay relative to untreated control. Format: functional, cell-based. The method, boiled down:
as §2

The subject of the next assay is MCF7. In words: Cytotoxicity against human MCF7 cells after 72 hrs by CellTiter-Glo assay. In kind it is functional, cell-based. The conditions noted are these: MCF7, 72 h. The method, boiled down: as §1

Take `C[C@@H]1O[C@@H](O[C@H]2C[C@@H](O)[C@]3(CO)[C@H]4[C@H](O)C[C@]5(C)[C@@H](C6=CC(=O)OC6)CC[C@]5(O)[C@@H]4CC[C@]3(O)C2)[C@H](O)[C@H](O)[C@H]1O` [OUABAIN]: the IC50 in assay [1] is 0.006 µM; in the assay on T47D, 0.385 µM; in the assay on Hs-578T [3] it was 0.11 µM; with SK-BR-3, 0.403 µM; in the assay on MCF7, 10.6 µM. Also, the % toxicity was found to be 55.8% in assay [2] and 93% in the assay on Hs-578T [4].
Turning to `C[C@]12CC[C@H](O)C[C@H]1CC[C@@H]1[C@@H]2CC[C@]2(C)[C@@H](C3=CC(=O)OC3)CC[C@]12O` [DIGITOXIGENIN], the IC50 in assay [1] is 0.15 µM; in the assay with T47D, 2.53 µM; in the assay with Hs-578T [3], 1.02 µM; in the assay on SK-BR-3 it was 4.42 µM; in the assay on MCF7, 9.1 µM. The results for the % toxicity (in assay [2]; in the assay with Hs-578T [4]) were 49.8% and 92.3%, respectively.
In the case of `C[C@H]1O[C@@H](O[C@H]2[C@@H](O)C[C@H](O[C@H]3[C@@H](O)C[C@H](O[C@H]4CC[C@@]5(C)[C@H](CC[C@@H]6[C@@H]5C[C@@H](O)[C@]5(C)[C@@H](C7=CC(=O)OC7)CC[C@]65O)C4)O[C@@H]3C)O[C@@H]2C)C[C@H](O)[C@@H]1O` [DIGOXIN], the IC50 in assay [1] turned out to be 0.04 µM; with T47D, 0.66 µM; with Hs-578T [3], 0.251 µM; in the assay with SK-BR-3 it was 1.08 µM; in the assay on MCF7, 4.7 µM. The % toxicity turned out to be 47.7% in assay [2] and 93.5% with Hs-578T [4].
In the case of `C[C@H]1O[C@@H](O[C@H]2CC[C@@]3(C)[C@@H](CC[C@@H]4[C@@H]3CC[C@]3(C)[C@](O)(C5=CC(=O)OC5)CC[C@]43O)C2)[C@H](O)[C@H](O)[C@@H]1O[C@@H]1O[C@H](CO)[C@@H](O)[C@H](O)[C@H]1O`, the IC50 in assay [1] is 14.2 µM; with T47D it was above 40 µM; with Hs-578T [3], above 40 µM; in the assay with SK-BR-3 it was above 40 µM; in the assay on MCF7 it was above 40 µM. Also, the % toxicity in assay [2] turned out to be 38.2%; in the assay on Hs-578T [4], 56%.
With `O=c1c(O[C@@H]2OC[C@@H](O)[C@H](O)[C@H]2O[C@@H]2O[C@H](CO)[C@H](O)[C@H](O)[C@H]2O)c(-c2ccc(O)cc2)oc2cc(O)cc(O)c12`, the IC50 (in assay [1]; in the assay with T47D; in the assay on Hs-578T [3]; in the assay on SK-BR-3; in the assay with MCF7) was above 40 µM each time. In addition, the % toxicity in assay [2] turned out to be 13.9%; in the assay with Hs-578T [4] it was 32.7%.
For the compound `COc1cccc2c1C(=O)c1c(O)c3c(c(O)c1C2=O)C[C@@](O)(C(=O)CO)C[C@@H]3O[C@H]1C[C@H](N)[C@H](O)[C@H](C)O1` [DOXORUBICIN], the IC50 worked out at 0.18 µM in assay [1]; 1.9 µM with T47D; 0.546 µM in the assay with Hs-578T [3]; 0.21 µM in the assay with SK-BR-3; 1.54 µM with MCF7. For the same compound, the % toxicity in assay [2] was 64.3%; with Hs-578T [4], 98.3%.
As to `C[C@]12CC[C@H](O[C@@H]3O[C@H](CO[C@@H]4O[C@H](CO)[C@@H](O)[C@H](O)[C@H]4O)[C@@H](O)[C@H](O)[C@H]3O)C[C@@H]1CC[C@@H]1[C@@H]2CC[C@]2(C)[C@@H](C3=CC(=O)OC3)CC[C@]12O` [UZARIN], the IC50 came out at 0.76 µM in assay [1]; 9.5 µM with T47D; 4.58 µM in the assay with Hs-578T [3]; 19.4 µM in the assay with SK-BR-3; 11.6 µM with MCF7. Moreover, the % toxicity in assay [2] is 54.7%; with Hs-578T [4], 84%.
As to `C[C@]12CC[C@H](O[C@@H]3O[C@H](CO)[C@@H](O)[C@H](O)[C@H]3O)C[C@@H]1CC[C@@H]1[C@@H]2CC[C@]2(C)[C@@H](C3=CC(=O)OC3)CC[C@]12O` [DESGLUCOUZARIN], the IC50 in assay [1] turned out to be 1.05 µM; with T47D, 11.7 µM; in the assay with Hs-578T [3] it was 6.28 µM; in the assay on SK-BR-3 it was 18.1 µM; in the assay on MCF7, 17 µM. The % toxicity turned out to be 51.6% in assay [2] and 85.5% in the assay with Hs-578T [4].
For `C[C@H]1O[C@@H](O[C@H]2CC[C@@]3(C)[C@@H](CC[C@@H]4[C@@H]3CC[C@]3(C)[C@@H](C5=CC(=O)OC5)CC[C@]43O)C2)[C@H](O)[C@H](O)[C@@H]1O[C@@H]1O[C@H](CO)[C@@H](O)[C@H](O)[C@H]1O`, the IC50 in assay [1] turned out to be 0.043 µM; in the assay on T47D it was 1.76 µM; with Hs-578T [3], 0.593 µM; in the assay with SK-BR-3, 2.52 µM; in the assay with MCF7, 5.3 µM. The values for the % toxicity (in assay [2]; in the assay on Hs-578T [4]) were 51.7% and 91.5%, respectively.
